Bioassay records deposited in PubChem BioAssay by The Scripps Research Institute Molecular Screening Center.
Sampled rows, rich in hits. Any-hit rate of the full collection: about 2.9%.
PRMT1 inh: inhibitors of human PRMT1; hit rate 1.3% among 370,000; Q99873; inhibition, % at 2.79 µM; recombinant PRMT1, activity-based probe fluorescence polarization;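 active = inhibition above about 21% made by adding two undisclosed values, limit read from the data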
mABHD4 FP: inhibits mouse alpha/beta hydrolase domain 4 | Q8VD66 | purified mABHD4, FP-Rh probe fluorescence polarization | inhibition, % at 8.92 µM | hit rate 0.54% among 370,000;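 active = inhibition exceeding the mean over every tested compound plus 3 SD, cut at about 30% in these data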;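 also: 0% = plate median of compound wells and 100% = S159A mutant with DMSO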
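Assay system: mouse ABHD4 enzyme, wild type / Also added: fluorescent activity-based probe FP-Rh / Doses: single nominal dose of 8.92 µM, 0.89% DMSO final / Timing: 45 min compound pre-incubation plus 60 min probe step, 25 °C / Signal: FP readout, ex 525 nm / em 598 nm / Control set: S159A mutant/DMSO as 100%, compound-well median as 0%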
HTRA1 inhibitor: blocks human HTRA1 serine peptidase; Q92743; recombinant HTRA1, FP-rhodamine activity-based probe, fluorescence polarization; inhibition, % at 5.96 µM; hit rate 0.5% among 340,000; in the data active = inhibition above about 36%;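 also: 0% = enzyme with DMSO and 100% = wells lacking enzyme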
PAD4 inh: PAD4 (human) enzyme inhibition; recombinant PAD4, RCA probe fluorescence polarization; hit rate 0.41% among 330,000; Q9UM07; AID 485272; inhibition, % at 6.36 µM;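 active = percent inhibition above a cutoff equal to the mean of all tested compounds plus 3 SD, cut at about 15% in these data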;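 also: 0% = PAD4 with RCA probe and DMSO and 100% = probe without PAD4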
Target sequence (Q9UM07 whole entry, looked up): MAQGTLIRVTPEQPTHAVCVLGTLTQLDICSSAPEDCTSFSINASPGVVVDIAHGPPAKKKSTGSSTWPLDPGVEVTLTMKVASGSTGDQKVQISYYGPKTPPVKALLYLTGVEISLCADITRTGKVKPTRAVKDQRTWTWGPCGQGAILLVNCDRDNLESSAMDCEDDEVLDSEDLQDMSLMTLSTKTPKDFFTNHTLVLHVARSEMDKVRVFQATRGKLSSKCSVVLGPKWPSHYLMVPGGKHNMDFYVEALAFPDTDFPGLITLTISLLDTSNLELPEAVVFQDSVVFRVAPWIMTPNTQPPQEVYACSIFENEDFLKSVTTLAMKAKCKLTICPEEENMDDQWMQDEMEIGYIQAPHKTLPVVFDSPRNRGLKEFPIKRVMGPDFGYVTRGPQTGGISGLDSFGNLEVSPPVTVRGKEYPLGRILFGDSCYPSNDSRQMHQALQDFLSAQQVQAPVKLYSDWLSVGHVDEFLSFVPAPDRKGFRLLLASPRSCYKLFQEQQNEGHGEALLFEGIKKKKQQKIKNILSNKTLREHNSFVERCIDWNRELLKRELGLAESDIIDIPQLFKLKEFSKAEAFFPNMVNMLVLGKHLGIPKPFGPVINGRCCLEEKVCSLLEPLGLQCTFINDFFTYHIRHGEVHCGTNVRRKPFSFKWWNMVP
TCR CD3 inh: human TCR-CD3 binding inhibition; TAMRA-labeled TCR probe fluorescence, biochemical; inhibition, % at 9.4 µM; hit rate 0.37% among 360,000; in the data active = inhibition above about 19%;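 also: recombinant mutant TCR 2C K166C tagged with TAMRA read by polarization; 0% = receptor in buffer alone and 100% = receptor with positive control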
SIAE primary: inhibitors of human sialic acid acetylesterase SIAE. Q9HAT2. SIAE FP-Rh probe binding, fluorescence polarization. inhibition, % at 9.66 µM. hit rate 0.69% among 370,000. AID 1053197;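 active = inhibition above a cutoff: mean of compounds within the control limits plus 3 SD of those, cut at about 17% in these data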;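 also: 0% = plate median of compound wells and 100% = probe without SIAE protein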
PRMT1 confirm: PRMT1 (human) inhibition, FP confirmation | hit rate 42% among 3,300 | shares compounds with PRMT1 inh | inhibition, % at 2.79 µM | recombinant His-PRMT1, activity-based probe fluorescence polarization;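 active = mean inhibition across replicates above the hit cutoff derived for the earlier primary screen, cut at about 22% in these data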
Numbers without * were called inactive; · = no result given.

SMILES	PRMT1 inh	mABHD4 FP	HTRA1 inhibitor	PAD4 inh	TCR CD3 inh	SIAE primary	PRMT1 confirm
COc1ccc(N2CCN(CCC(=O)c3ccc4ccccc4c3)CC2)cc1	43.7*	-6.6	1.6	1.1	-1.1	-0.2	28.0*
Cc1cccc(C)c1NC(=O)C1CCCN1S(=O)(=O)c1cccc2cccnc12 (stereo not given)	-3.5	4.0	·	·	·	-2.0	·
c1ccc(Nc2nc(NCc3ccco3)c3ccccc3n2)cc1	2.5	21.2	-27.9	-1.8	-10.0	7.9	·
COc1cc(CNn2cn[nH]c2=S)cc(Cl)c1OCc1ccccc1	11.7	1.4	1.6	-5.6	5.1	-2.6	·
CCCOc1cc(N)ccc1C(=O)OCCN(CC)CC	-3.0	0.9	6.1	-2.0	4.5	6.2	·
COc1ccccc1OCC(=O)Sc1ccc(C)cc1	38.8*	4.0	-0.7	4.0	-2.4	-1.6	78.5*
CCN1CCc2nc(N)sc2C1	45.4*	4.8	2.3	-5.8	2.7	-1.7	22.5*
Oc1c(CN2CCOCC2)cc(CN2CCOCC2)c(O)c1CN1CCOCC1	72.0*	1.4	3.5	·	4.7	-0.8	77.4*
S=c1[nH]nc(-c2cc(-c3ccccc3)n[nH]2)n1N=Cc1c[nH]c2ccccc12	32.1*	0.2	·	·	·	3.9	24.1*
FC(F)(F)c1ccccc1Cc1c(-c2ccco2)nc2ccc(Br)cn12	35.8*	8.1	·	·	1.5	-10.2	17.5
COC(=O)c1nn(-c2ccc(OC)cc2)c(=O)c2c(N)sc(C)c12	24.9*	-7.7	-1.6	-0.2	-6.7	4.7	-0.4
CCOC(=O)/C=C(\C)Sc1cc(=O)oc2ccccc12	-0.4	-2.1	1.2	3.5	6.1	5.8	·
CCOC(=O)c1c(-c2ccc(C)o2)csc1NC(=O)CSc1nnc(C)s1	63.1*	1.0	-23.9	-8.6	-3.2	-1.9	15.2
CCC(C)Sc1cccc(-c2nc3cnccn3c2NC2CCCCC2)c1 (stereo not given)	5.7	13.2	-43.6	2.0	2.8	12.0	·
COc1ccccc1NC(=S)OC1CCC12CCC(c1ccccc1)CC2 (stereo not given)	2.1	-13.2	·	·	·	-8.7	·
Cc1ccc(S(=O)(=O)CCC(=O)c2cccc([N+](=O)[O-])c2)cc1	82.9*	7.7	14.3	5.1	3.9	3.1	90.8*
CCOC(=O)c1c(SCCN2CCCCC2)n(-c2ccccc2)c(=S)n(-c2ccccc2)c1=O	31.3*	1.7	2.8	·	-4.1	-4.7	4.2
CCO[C@H]1OC(C(N)=O)=C[C@@H](c2ccc(Br)cc2)[C@@H]1CCCO	2.4	-1.0	7.9	-0.6	0.9	2.5	·
O=C(NCc1ccncc1)C1Cc2c(-c3ccc4c(c3)OCO4)ccnc2O1 (stereo not given)	39.9*	-0.7	·	·	5.2	2.6	11.5
Cc1c(-c2n[nH]c(=S)n2-c2ccc(C(F)(F)F)cc2)nnn1-c1ccccc1	30.0*	-7.3	-3.7	-5.1	-6.2	10.5	6.4
Cc1ccc(CNC(=O)OC(C)(C)C)c(/C=C/S(=O)(=O)NCCc2ccccc2)c1	29.0*	-23.7	·	·	·	1.1	1.7
C=CC[C@@]1(c2ccc(Br)cc2OC)Oc2ccccc2-c2nccnc21	0.9	-4.6	·	·	·	0.1	·
Cc1cc(Br)cn2c(Cc3cccc(F)c3)c(-c3ccco3)nc12	34.9*	6.8	·	·	10.8	-6.2	30.1*
CCSc1nc(=S)cc(C)[nH]1	69.2*	-11.7	-1.4	-7.6	0.4	-3.2	41.2*
COC(=O)[C@]12C[C@H](CC(=O)N3CCOCC3)C(=O)N(Cc3ccco3)C1=C[C@H](C1CCCC1)O[C@@H]2C	-5.0	4.9	·	·	·	4.0	·
SMILES	PRMT1 inh	mABHD4 FP	HTRA1 inhibitor	PAD4 inh	TCR CD3 inh	SIAE primary	PRMT1 confirm
COC(=O)c1ccc(-n2c(C)ccc2-c2ccccc2)cc1	25.8*	3.9	3.4	-3.5	-3.2	1.3	7.5
COc1ccc(-c2nc3cc(C)ccn3c2NCc2ccc3c(c2)OCO3)cc1	-1.8	-4.7	6.4	-4.7	0.3	3.3	·
CCC(C)NC(=O)C1CCCN(S(=O)(=O)c2ccc3c(c2)CC(C)N3C(C)=O)C1 (stereo not given)	26.4*	-5.2	3.9	-1.0	-6.2	-2.0	8.3
Cc1nc2ccccc2n1CC(=O)c1ccccc1	-3.0	-3.0	-5.5	-4.7	1.5	8.2	·
CC(=O)Nc1ccc(SCCN2CC[C@@H](C)CCC2=O)cc1	24.9*	4.6	5.2	0.6	2.2	2.8	29.8*
CCCCN(C)S(=O)(=O)c1ccc2[nH]c(=O)oc2c1	-2.3	0.0	·	·	·	5.2	·
CC(C)(C)c1ccc(C(=O)Nc2cc(Cl)ccc2C(=O)O)cc1	-5.3	-55.2	·	·	·	-35.8	·
O=C(NC(c1ccccc1)c1cc(Cl)c2cccnc2c1O)c1cccnc1 (stereo not given)	-2.0	5.9	·	-1.2	-6.8	-2.0	·
COc1cccc2c(SCC(=O)N/N=C/c3ccccc3)cc(C)nc12	46.8*	-5.4	-6.1	8.8	2.1	-2.6	-2.8
Oc1ccc(F)c2cccnc12	-0.1	1.5	24.1	0.4	0.9	1.1	·
CCOC(=O)c1ccc(NC(=S)N2CCSC2c2ccc(Cl)cc2)cc1 (stereo not given)	83.7*	-2.6	-35.6	-3.6	0.4	-21.9	-0.5
CC1=NN(c2ccc(C(=O)O)cc2)C(=O)/C1=C/c1ccc(-c2ccccc2F)o1	·	·	0.2	-4.2	·	·	·
Nn1c(SCC(=O)N2CCOCC2)nnc1-c1cc(-c2ccc(F)cc2)n[nH]1	-2.3	0.0	·	·	·	0.3	·
Cc1ccc(NC2=NCCC2)cc1Cl	-3.7	2.1	-5.0	0.4	5.3	8.4	·
COc1ccc(S[C@]2(C(=O)N3CCCC3)CC(=O)N(C(=O)c3ccccc3)[C@@H]2c2ccc(OC)cc2)cc1	73.7*	1.6	·	·	·	14.4	72.6*
CCN1/C(=C/C(=O)c2ccco2)Sc2ccccc21	44.7*	18.3	0.4	-0.8	6.7	-3.9	5.7
CNC(=O)C1C(=S)NC(N)=C(C#N)C1c1ccccc1 (stereo not given)	61.0*	3.3	4.9	-4.9	-0.6	2.5	12.2
COC(=O)[C@]12C[C@H](CC(=O)NCCCCc3ccccc3)C(=O)N(CCc3ccc(OC)c(OC)c3)C1=C[C@H](COCc1ccccc1)O[C@@H]2C	-0.4	-5.6	·	·	·	-1.9	·
CCn1c(N)c(C(N)=O)sc1=S	26.8*	-6.7	2.0	-0.8	-4.1	6.4	11.8
N#C/C(=C\c1ccc([N+](=O)[O-])o1)C(=O)Nc1ccc(F)cc1	30.7*	18.1	19.2	-16.4	2.9	-1.6	11.1
O=C(CSc1nnc(-c2cccnc2)n1Cc1ccco1)N1c2ccccc2Sc2ccccc21	40.5*	-4.8	-3.6	-1.9	-7.2	-5.0	16.3
O=C1C2C3C=CC(C3=C3CCCCC3)C2C(=O)N1Cc1ccccc1 (stereo not given)	36.2*	-5.0	-8.4	6.5	-2.6	-2.3	2.9
